What was measured:
[1] = system: HepG2 cells; format: cell-based, human; conditions: 2 hours, DOX equivalent 30 μg/mL
Summary of the method: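 HepG2 cells in DMEM/10% FBS, 37°C, […], exposed 2 h at 37°C to free or liposomal drug at 30 μg/mL DOX equivalent. Confocal: 7 × 10^4 cells/well on cover glass, 50% confluence, PBS-washed, paraformaldehyde-fixed, Triton-permeabilised, DAPI-stained, ex/em 488/560 nm. Flow: 80% confluence, ex 488/em 575 nm, drug-free cells as reference, n = 3. Competition: 100 mM Gal stock added before liposomes.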

[2] = Pharmacokinetic studies in rats; format: in vivo, Sprague Dawley rats; conditions: at 4 hours postinjection, DOX equivalent dose 10 mg/kg
Summary of the method: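 Sprague Dawley rats, 5 per group, given 10 mg/kg DOX equivalent. Jugular blood drawn 10 min to 8 h, plasma spun off immediately. Salicylic acid internal standard added, then perchloric acid precipitation. Supernatant run on C18 HPLC in NH4H2PO4 (0.01 mol/L)-acetonitrile-acetic acid (76:24:0.4) at 1.0 mL/min, 233 nm, 40°C. Two-compartment pharmacokinetic modelling.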

[3] = In vivo biodistribution study; parameters: species or system Kunming mice; conditions: mice, intravenous, DOX equivalent 5 mg/kg; heart, spleen, lung, kidney

Plasma concentration of DOX [2]: 0.18 µg/mL
SMILES: COc1cccc2c1C(=O)c1c(O)c3c(c(O)c1C2=O)C[C@@](O)(C(=O)CO)C[C@@H]3O[C@H]1C[C@H](N)[C@H](O)[C@H](C)O1 [Free DOX, doxorubicin]
Cellular uptake of DOX (fluorescence) [1]: most intense intracellular fluorescence
DOX fluorescence in other organs [3]: fluorescence was also observed in the heart, spleen, and kidney

— article PMC3746791 (International Journal of Nanomedicine, 2013)
